Data reported in ChEMBL document CHEMBL4602736, “Progress in the Field of Aldehyde Dehydrogenase Inhibitors: Novel Imidazo[1,2-a]pyridines against the 1A Family” (ACS Med Chem Lett, 2020).
Calls of active or inactive are those of the source. The calls are words filed in the database; no cut-off is given here.

Experiments:
[1] = biological target: T1, Aldehyde dehydrogenase 1A1 (Homo sapiens, UniProt P00352); assay: Inhibition of human recombinant ALDH1A1 pre-incubated for 5 mins before acetaldehyde addition by continuous spectrometric assay relative to control
T1 sequence (P00352 whole entry): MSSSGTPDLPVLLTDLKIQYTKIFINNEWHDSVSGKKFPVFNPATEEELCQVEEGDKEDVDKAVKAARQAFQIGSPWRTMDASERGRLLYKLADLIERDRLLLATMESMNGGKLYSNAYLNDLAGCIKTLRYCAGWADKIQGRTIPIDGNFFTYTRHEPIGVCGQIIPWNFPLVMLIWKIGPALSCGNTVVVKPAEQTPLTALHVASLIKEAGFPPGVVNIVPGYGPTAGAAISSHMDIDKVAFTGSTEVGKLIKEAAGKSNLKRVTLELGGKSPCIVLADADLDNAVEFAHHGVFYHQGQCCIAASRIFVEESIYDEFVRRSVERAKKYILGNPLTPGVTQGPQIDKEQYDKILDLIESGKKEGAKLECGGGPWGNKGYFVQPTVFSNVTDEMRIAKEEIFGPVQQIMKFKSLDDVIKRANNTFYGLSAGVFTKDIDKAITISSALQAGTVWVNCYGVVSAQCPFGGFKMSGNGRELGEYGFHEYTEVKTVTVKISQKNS
In short: (§1)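 IC50 is the concentration giving 50% inhibition of the human recombinant isoform. Compounds with no significant inhibition at 25 μM were listed as not active and had no IC50 determined.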

Retinal dehydrogenase 2 [2] = biological target: T2, Retinal dehydrogenase 2 (Homo sapiens, UniProt O94788); assay: Inhibition of human recombinant ALDH1A2 pre-incubated for 5 mins before acetaldehyde addition by continuous spectrometric assay relative to control; in short: as §1
T2 sequence (O94788 whole entry): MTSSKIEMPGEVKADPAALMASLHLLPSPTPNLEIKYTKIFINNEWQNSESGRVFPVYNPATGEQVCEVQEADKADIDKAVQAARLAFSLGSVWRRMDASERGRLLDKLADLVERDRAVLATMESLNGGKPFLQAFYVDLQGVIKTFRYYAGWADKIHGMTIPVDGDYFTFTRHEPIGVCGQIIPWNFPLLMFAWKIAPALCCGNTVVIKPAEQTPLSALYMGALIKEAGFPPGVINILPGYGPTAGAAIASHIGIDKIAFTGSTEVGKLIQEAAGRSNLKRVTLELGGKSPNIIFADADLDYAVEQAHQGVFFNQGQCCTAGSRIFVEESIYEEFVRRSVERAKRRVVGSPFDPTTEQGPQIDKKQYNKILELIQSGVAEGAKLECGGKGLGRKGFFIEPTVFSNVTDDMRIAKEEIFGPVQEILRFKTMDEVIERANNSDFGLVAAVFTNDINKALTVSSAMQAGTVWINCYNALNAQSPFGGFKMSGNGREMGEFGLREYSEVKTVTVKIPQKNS

[3] = biological target: T3, Retinal dehydrogenase 2 (Homo sapiens) (UniProt O94788); assay: Inhibition of human recombinant ALDH1A2 assessed as remaining enzyme activity at 25 uM pre-incubated for 5 mins before acetaldehyde addition by continuous spectrometric assay relative to control
T3 sequence (whole entry): T2 sequence (O94788 whole entry)
In short: (§2)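 Preliminary single-concentration screen at 25 μM against human recombinant ALDH1A1, ALDH1A2 and ALDH1A3, scored as residual enzyme activity versus control.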

[4] = biological target: T4, Retinaldehyde dehydrogenase 3 (Homo sapiens, UniProt P47895); assay: Inhibition of human recombinant ALDH1A3 pre-incubated for 5 mins before acetaldehyde addition by continuous spectrometric assay relative to control; in short: as §1
T4 sequence (P47895 whole entry): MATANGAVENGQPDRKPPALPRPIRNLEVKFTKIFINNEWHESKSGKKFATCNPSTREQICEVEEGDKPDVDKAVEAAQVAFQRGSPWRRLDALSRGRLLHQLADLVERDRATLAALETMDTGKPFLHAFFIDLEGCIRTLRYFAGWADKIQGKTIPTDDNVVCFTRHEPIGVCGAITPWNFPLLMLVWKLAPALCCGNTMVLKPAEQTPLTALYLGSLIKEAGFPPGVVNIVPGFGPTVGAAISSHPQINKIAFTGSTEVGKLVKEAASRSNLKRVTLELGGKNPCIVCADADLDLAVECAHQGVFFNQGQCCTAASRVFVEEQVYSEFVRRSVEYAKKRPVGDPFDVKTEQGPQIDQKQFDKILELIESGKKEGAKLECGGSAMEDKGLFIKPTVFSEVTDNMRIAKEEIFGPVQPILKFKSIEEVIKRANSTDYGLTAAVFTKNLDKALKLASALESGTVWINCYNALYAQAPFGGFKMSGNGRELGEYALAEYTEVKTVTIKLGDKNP

[5] = biological target: T5, Aldehyde dehydrogenase 1A1 (Homo sapiens) (UniProt P00352); assay: Inhibition of human recombinant ALDH1A1 assessed as remaining enzyme activity at 25 uM pre-incubated for 5 mins before acetaldehyde addition by continuous spectrometric assay relative to control; in short: as §2
T5 sequence (whole entry): T1 sequence (P00352 whole entry)

[6] = biological target: T6, Retinaldehyde dehydrogenase 3 (Homo sapiens) (UniProt P47895); assay: Inhibition of human recombinant ALDH1A3 assessed as remaining enzyme activity at 25 uM pre-incubated for 5 mins before acetaldehyde addition by continuous spectrometric assay relative to control; in short: as §2
T6 sequence (whole entry): T4 sequence (P47895 whole entry)

Retinal dehydrogenase 2 [7] = biological target: T2, Retinal dehydrogenase 2; assay: Competitive inhibition of human recombinant ALDH1A2 pre-incubated for 5 mins before acetaldehyde addition by continuous spectrometric assay relative to control
[8] = biological target: T4, Retinaldehyde dehydrogenase 3; assay: Competitive inhibition of human recombinant ALDH1A3 pre-incubated for 5 mins before acetaldehyde addition by continuous spectrometric assay relative to control
U-87 MG = assay: Antiproliferative activity against human U87MG cells assessed as reduction in cell vitality at 100 nM to 10 uM incubated for 72 hrs by MTT assay; format: functional, cell-based; conditions: U-87MG ATCC
[9] = biological target: T1, Aldehyde dehydrogenase 1A1; assay: Competitive inhibition of human recombinant ALDH1A1 pre-incubated for 5 mins before acetaldehyde addition by continuous spectrometric assay relative to control

`COc1cccc(-c2cn3cccc(-c4ccc(Cl)cc4)c3n2)c1` was tested, and the IC50 [1] was “Not Active”, the IC50 (Retinal dehydrogenase 2 [2]) was “Not Active” and the Activity [3] was 50 to 75%. It also gave an IC50 [4] of 4.3 µM, an Activity [5] of 75 to 100% and an Activity [6] of 50 to 75%.
`Clc1ccc(-c2cccn3cc(-c4ccccc4)nc23)cc1` showed a Ki (Retinal dehydrogenase 2 [7]) of 27.6 µM, an IC50 ([1]; read-out: IC50) of 168 µM and a Ki [8] of 8.7 µM. For the same molecule, the IC50 (Retinal dehydrogenase 2 [2]; read-out: IC50) was 27.6 µM, the Activity [3] was 50 to 75% and the Activity (U-87 MG) was “Active”. For the same molecule, the Ki [9] was 168 µM, the IC50 [4] was 5.5 µM and the Activity [5] was 75 to 100%. It also gave an Activity [6] of 50 to 75%.
Work on `O=C(COc1ccc(-c2cccn3cc(-c4ccccc4)nc23)cc1)c1ccccc1` yielded an Activity [3] of 75 to 100%, an Activity [5] of 75 to 100% and an Activity [6] of 75 to 100%.
Molecule `Cc1ccc(-c2cn3cccc(-c4ccccc4)c3n2)cc1` has an Activity [3] of 50 to 75%, an Activity [5] of 75 to 100% and an Activity [6] of 50 to 75%.
With `c1ccc(-c2cn3cccc(-c4ccccc4)c3n2)cc1` the IC50 [1] was “Not Active”, the IC50 (Retinal dehydrogenase 2 [2]; read-out: IC50) was 61.4 µM and the Activity [3] was 50 to 75%. It also gave an IC50 [4] of 80.6 µM, an Activity [5] of 75 to 100% and an Activity [6] of 50 to 75%.
Molecule `Cc1ccc(-c2cn3cccc(-c4ccc(F)cc4)c3n2)cc1` has an Activity [3] of 50 to 75%, an Activity [5] of 75 to 100% and an Activity [6] of 75 to 100%.
With `COc1cccc(-c2cn3cccc(-c4cc(OC)c(OC)c(OC)c4)c3n2)c1` the Activity [3] was 75 to 100%, the Activity [5] was 75 to 100% and the Activity [6] was 75 to 100%.
`COc1ccc(-c2cn3cccc(-c4cc(OC)c(OC)c(OC)c4)c3n2)cc1` showed an Activity [3] of 75 to 100%, an Activity [5] of 75 to 100% and an Activity [6] of 75 to 100%.
`Cc1ccc(-c2cn3cccc(-c4ccc(Cl)cc4)c3n2)cc1` was tested, and the Activity [3] was 75 to 100%, the Activity [5] was 75 to 100% and the Activity [6] was 50 to 75%.
`COc1ccc(-c2cn3cccc(-c4ccc(F)cc4)c3n2)cc1` gave an Activity [3] of 75 to 100%, an Activity [5] of 75 to 100% and an Activity [6] of 75 to 100%.
`COc1cccc(-c2cn3cccc(-c4ccc(-c5ccccc5)cc4)c3n2)c1` was tested, and the Activity [3] was 75 to 100%, the Activity [5] was 75 to 100% and the Activity [6] was 75 to 100%.
For `COC(=O)c1ccc(-c2cccn3cc(-c4ccccc4)nc23)cc1`, the Ki (Retinal dehydrogenase 2 [7]) was 0.92 µM, the IC50 [1] was “Not Active” and the Ki [8] was 0.12 µM. For the same molecule, the IC50 (Retinal dehydrogenase 2 [2]) was “Not Active”, the Activity [3] was 25 to 50% and the Ki [9] was 79.5 µM. It also gave an IC50 [4] of 0.66 µM, an Activity [5] of 75 to 100% and an Activity [6] of 0 to 25%.
With `CC(C)Cc1ccc(-c2cccn3cc(-c4ccccc4)nc23)cc1` the Activity [3] was 75 to 100%, the Activity [5] was 50 to 75% and the Activity [6] was 75 to 100%.
Work on `COc1ccc(-c2cn3cccc(-c4cc(OC)cc(OC)c4)c3n2)cc1` yielded an Activity [3] of 75 to 100%, an Activity [5] of 75 to 100% and an Activity [6] of 75 to 100%.
For `Fc1ccc(-c2cccn3cc(-c4ccccc4)nc23)cc1`, the IC50 [1] was “Not Active”, the IC50 (Retinal dehydrogenase 2 [2]) was “Not Active” and the Activity [3] was 25 to 50%. It also gave an IC50 [4] of 6 µM, an Activity [5] of 75 to 100% and an Activity [6] of 25 to 50%.
In the case of `COc1cccc(-c2cn3cccc(-c4ccc(F)cc4)c3n2)c1`, the IC50 [1] is reported as “Not Active”, the IC50 (Retinal dehydrogenase 2 [2]) is reported as “Not Active” and the Activity [3] is reported as 25 to 50%. For the same molecule, the IC50 [4] was 7.2 µM, the Activity [5] was 75 to 100% and the Activity [6] was 50 to 75%.
`COc1ccc(-c2cn3cccc(-c4ccc(Cl)cc4)c3n2)cc1` showed an Activity [3] of 75 to 100%, an Activity [5] of 75 to 100% and an Activity [6] of 75 to 100%.
`c1ccc(-c2ccc(-c3cccn4cc(-c5ccccc5)nc34)cc2)cc1` gave an Activity [3] of 75 to 100%, an Activity [5] of 75 to 100% and an Activity [6] of 75 to 100%.
With `COC(=O)c1ccc(-c2cccn3cc(-c4ccc(OC)cc4)nc23)cc1` the Activity [3] was 75 to 100%, the Activity [5] was 75 to 100% and the Activity [6] was 50 to 75%.
With `COc1ccc(-c2cn3cccc(-c4ccc(-c5ccccc5)cc4)c3n2)cc1` the Activity [3] was 75 to 100%, the Activity [5] was 50 to 75% and the Activity [6] was 75 to 100%.
